Experiment [1] is filed under the species Rattus norvegicus. The experiment can be described thus: Evaluated for dopa accumulation (biochemical activity) in rat limbic system. It is filed as functional. The method, boiled down: (§1)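 Male Sprague-Dawley rats, 200-300 g. Compound dissolved in saline (sometimes with a little glacial acetic acid or warming), neutral pH, given sc at 50 μmol/kg. Dopa in limbic forebrain and striatum was measured by HPLC with electrochemical detection and expressed as percent of controls.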

For experiment [2], the species on record is Rattus norvegicus. The experiment can be described thus: Evaluated for dopa accumulation (biochemical activity) in rat striatum. It is filed as functional. A digest of the protocol:
as §1

The subject of experiment [3] is Rattus norvegicus. Description: Evaluated for the dose giving a half-maximal decrease of dopa formation in the rat brain, at a dose of 213000 (nmol/kg). Type of experiment: functional. The method, boiled down:
(§2)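 Male Sprague-Dawley rats (200-300 g) received sc doses in saline, neutral pH. Dopa was measured in each brain area by HPLC with electrochemical detection. A separate dose-response curve was built per substance and brain area from four to six dose levels (n = 3-5). The dose giving half-maximal decrease of Dopa formation was estimated from that curve. Student's t-test was used, p ≤ 0.05.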

In experiment [4] the test system is Rattus norvegicus. The experiment can be described thus: Evaluated for the dose giving a half-maximal decrease of dopa formation in the rat brain, at a dose of 13000 (nmol/kg). Type of experiment: functional. A digest of the protocol: as §2
The test system of experiment [5] is Rattus norvegicus. Description: Evaluated for dopa accumulation (biochemical activity) in rat limbic system; Inactive at 50 umol/kg. Type of experiment: functional, organism-based. The method, boiled down: as §1
Experiment [6] deals with Rattus norvegicus. Description: Evaluated for dopa accumulation (biochemical activity) in rat striatum; Inactive at 50 umol/kg. It is filed as functional, organism-based. The method, boiled down: as §1
Experiment [7] relates to Rattus norvegicus. Description: Evaluated for the dose giving a half-maximal decrease of dopa formation in the rat brain, at a dose of 31000 (nmol/kg). Type of experiment: functional. A digest of the protocol: as §2
In experiment [8] the test system is Rattus norvegicus. Description: Evaluated for the dose giving a half-maximal decrease of dopa formation in the rat brain, at a dose of 3100 (nmol/kg). Type of experiment: functional. A digest of the protocol: as §2
Experiment [9] concerns Rattus norvegicus. Description: Evaluated for the dose giving a half-maximal decrease of dopa formation in the rat brain, at a dose of 50000 (nmol/kg). It is filed as functional. A digest of the protocol: as §2
The subject of experiment [10] is Rattus norvegicus. Description: Evaluated for the dose giving a half-maximal decrease of dopa formation in the rat brain, at a dose of 310 (nmol/kg). Type of experiment: functional. A digest of the protocol:
as §2

Experiment [11] concerns Rattus norvegicus. Description: Evaluated for the dose giving a half-maximal decrease of dopa formation in the rat brain, at a dose of 1300 (nmol/kg). Type of experiment: functional. A digest of the protocol: as §2
Experiment [12] relates to Rattus norvegicus. Description: Evaluated for the dose giving a half-maximal decrease of dopa formation in the rat brain, at a dose of 39000 (nmol/kg). Type of experiment: functional. The method, boiled down: as §2

Each structure is given as a SMILES string. Activity calls are given as the source filed them. No cut-off for these calls is given here.

A word on the ED50: it is the dose that gives a 50% effect, or the effect in half of the subjects. As to `CCCN(CCC)[C@H]1CCc2ccc(O)cc2C1`, the ED50 in the experiment listed under Rattus norvegicus [1] came out at 1.9 µmol/kg; in the experiment filed under Rattus norvegicus [2] it was 2.4 µmol/kg.

Turning to `CCCN1CCC[C@@H](c2cccc(O)c2)C1.Cl` [PRECLAMOL HYDROCHLORIDE], the ED50 in the experiment listed under Rattus norvegicus [1] was 0.8 µmol/kg; in the experiment listed under Rattus norvegicus [2], 1.7 µmol/kg. Besides, the Accumulation counts in the experiment on Rattus norvegicus [3] was 12.

Take `CCCN1CCC[C@H](c2cccc(O)c2)C1.Cl`: the values for the ED50 in the experiment listed under Rattus norvegicus [1] and in the experiment filed under Rattus norvegicus [2] were 1 µmol/kg and 1.3 µmol/kg, respectively. In the experiment with Rattus norvegicus [4], this compound displayed an Accumulation counts of 78.

As for `CCCN1CCC[C@H]2c3cccc(O)c3CC[C@H]21`, the ED50 entry in the experiment on Rattus norvegicus [5] and in the experiment on Rattus norvegicus [6] was “inactive” each time.

With `CCCN1CCC[C@@H]2c3cccc(O)c3CC[C@H]21`, the results for the ED50 in the experiment filed under Rattus norvegicus [1] and in the experiment listed under Rattus norvegicus [2] were 0.32 µmol/kg and 0.41 µmol/kg, respectively. The ED50 result in the experiment with Rattus norvegicus [5] and with Rattus norvegicus [6] was “inactive” in each case. Besides, the figures for the Accumulation counts in the experiment on Rattus norvegicus [7], in the experiment on Rattus norvegicus [8] and in the experiment on Rattus norvegicus [9] were less than 138 Counts, less than 59 Counts and 31, respectively.

As for `CN1CCc2cccc3c2[C@H]1Cc1ccc(O)c(O)c1-3` [APOMORPHINE], the ED50 in the experiment filed under Rattus norvegicus [1] came to 0.19 µmol/kg; in the experiment filed under Rattus norvegicus [2], 0.22 µmol/kg.

`CCCN(CCC)[C@H]1CCc2c(O)cccc2C1.Cl` yielded an Accumulation counts in the experiment with Rattus norvegicus [10] of less than 155 Counts. Besides, the ED50 in the experiment listed under Rattus norvegicus [1] and in the experiment filed under Rattus norvegicus [2] was 0.0037 µmol/kg each time.

For `CCCN1CCC[C@H]2c3cccc(O)c3CC[C@@H]21`, the Accumulation counts is reported as less than 62 Counts with Rattus norvegicus [11] and less than 78 Counts in the experiment on Rattus norvegicus [8]. Also, the ED50 in the experiment listed under Rattus norvegicus [1] and in the experiment filed under Rattus norvegicus [2] was 0.014 µmol/kg throughout.

With `Br.CCCCN1CCCC2c3cc(O)ccc3CC[C@H]21` (some centres undefined), the ED50 result with Rattus norvegicus [5] and with Rattus norvegicus [6] was “inactive” each time. Further, the Accumulation counts with Rattus norvegicus [9] is less than 75.

`CCCN(CCC)[C@@H]1CCc2ccc(O)cc2C1`: the ED50 in the experiment listed under Rattus norvegicus [1] was 0.0095 µmol/kg; in the experiment listed under Rattus norvegicus [2] it was 0.011 µmol/kg.

Take `CCCN(CCC)[C@@H]1CCc2c(O)cccc2C1.Cl`: the ED50 in the experiment filed under Rattus norvegicus [1] was found to be 0.41 µmol/kg; in the experiment filed under Rattus norvegicus [2], 0.65 µmol/kg. The same compound came in with an Accumulation counts in the experiment with Rattus norvegicus [12] of less than 43.

These data come from ChEMBL document CHEMBL1122890, “Resolved monophenolic 2-aminotetralins and 1,2,3,4,4a,5,6,10b-octahydrobenzo[f]quinolines: structural and stereochemical considerations for centrally acting pre- and postsynaptic dopamine-receptor agonists” (1985).
